Hits are enriched below; roughly 1% of the tested compounds scored in any of these assays.
UPR XBP1 act – adaptive UPR (XBP1) activation; CHO-XBP1 luciferase reporter, IRE1-XBP1 UPR activation, luminescence; percent of tunicamycin response, DMSO as zero; 330,000 tested, 0.33% active; activation, % at 20 µM;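 active = versus positive control, 20 µM dose yields 30% or more activation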;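 note: 100% = tunicamycin at 10 µg/mL and 0% = DMSO only wells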
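Material: CHO-XBP1 cells stably carrying IRE1-XBP1-driven luciferase reporter / Amount: 1000 cells per well / Compound: 20 µM, 1% DMSO / Times: 6 h treatment, 37 °C / Detection: luciferase luminescence / Measure: % activation of reporter signal versus tunicamycin and DMSO controls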
UPR CHOP act – activators of apoptotic arm of unfolded protein response (CHOP); 330,000 tested, 0.34% active; activation, % at 10 µM; CHO-CHOP luciferase reporter, UPR activation, luminescence; percent of tunicamycin response over DMSO baseline; AID 449763;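 active = at 10 µM dose, activation of 40% or more, normalized to positive control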;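 note: 100% = tunicamycin at 10 µg/mL and 0% = DMSO alone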
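Material: CHO-CHOP cells, stable luciferase reporter of PERK-eIF2a-CHOP signalling; quantity: 500 reporter cells seeded per well; buffer or medium: F12 medium containing 10% fetal bovine serum; compound: one dose, 10 µM in 0.5% DMSO; incubation: 6 h compound treatment, 37 °C; measured by: Steady-Glo luciferase luminescence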
T cell HTS – modulates CD8 T cell binding to vesicles. 330,000 tested, 0.068% active. AID 2052. 2C CD8+ T cell-vesicle binding, flow cytometry; stronger effect = lower value. response (vesicle binding), % at 7 µM;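 active = response, share of CD8 T cells binding vesicles, and their 90th percentile fluorescence all below set limits, cut at about 80% in these data, passing the limit was not always enough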;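 note: values below 100% mean blocked vesicle binding to the CD8+ T cells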
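Read-out – percent CD8+ FL2 mean versus row control · System – murine 2C transgenic CD8+ T lymphocytes · Times – 1.5 h cell–vesicle binding at 37 °C, then 20 min icy labelling · Control set – naked vesicles low, QL9 vesicles with vehicle high · Detection – cytometric PE anti-B7-1 and Alexa647 anti-CD8 signals after 1% paraformaldehyde fixation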
B2AR ag – activates human beta-2 adrenergic receptor causing internalization; AID 504454; Am2.2-beta2AR cells, FAP receptor internalization, flow cytometry; P07550; response, % (no concentration beside the values); 340,000 tested, 0.43% active;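 active = response above a set limit, near 3 SD of response in nonfluorescent compounds, cut at about 42% in these data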
Target sequence (P07550 whole entry, looked up): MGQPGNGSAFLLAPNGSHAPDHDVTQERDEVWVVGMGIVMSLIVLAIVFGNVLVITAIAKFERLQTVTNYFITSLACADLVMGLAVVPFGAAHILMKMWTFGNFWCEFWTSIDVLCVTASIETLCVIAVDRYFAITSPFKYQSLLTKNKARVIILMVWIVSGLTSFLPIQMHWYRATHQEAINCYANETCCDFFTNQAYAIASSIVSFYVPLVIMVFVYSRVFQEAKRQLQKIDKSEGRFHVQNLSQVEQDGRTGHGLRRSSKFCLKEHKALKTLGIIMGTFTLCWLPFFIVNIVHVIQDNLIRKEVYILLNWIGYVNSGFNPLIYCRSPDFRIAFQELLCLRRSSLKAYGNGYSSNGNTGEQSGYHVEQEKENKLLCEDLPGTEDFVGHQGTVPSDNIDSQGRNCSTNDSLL
CHOP UPR conf – confirmation of apoptotic unfolded protein response (CHOP) activators; AID 463112; CHO-CHOP cells, CHOP-luciferase reporter luminescence; percent of tunicamycin response, DMSO as zero; 1,000 tested, 64% active; activation, % at 10 µM; shares compounds with UPR CHOP act; in the data active = activation above about 33%;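 note: 0% = DMSO wells and 100% = tunicamycin 10 µg/mL wells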
* = called active by the depositor; i = inactive; nt = not tested or not shown.

SMILES	UPR XBP1 act	UPR CHOP act	T cell HTS	B2AR ag	CHOP UPR conf
Cc1ccc(C(=O)OCC(=O)Nc2ccccc2)cc1NC(=O)c1ccco1	1	5	321	11	nt
C/C(=N\NC(=O)c1ccccc1OCc1ccc(F)cc1)c1ccccn1	18	109*	696	36	99*
c1ccc(Oc2nc(-c3ccccn3)nc3ccccc23)cc1	15	41*	i	-10	9
CCN1CCN(CCc2nc3cc(NC(=O)COc4ccccc4)ccc3n2C)CC1	-3	2	543	-12	nt
COc1ccc(Oc2nc(-c3ccccn3)nc3ccccc23)cc1	25	52*	147	-14	14
O=C(Cn1ncc(Cl)c(Cl)c1=O)N1CCN(S(=O)(=O)c2ccc3ccccc3c2)CC1	-5	94*	552	12	25
C=CCSC(=C(C#N)C#N)c1cc2c([nH]1)CCCC2	-5	43*	182	37	55*
COc1ccc(CNc2nc(-c3ccccc3)nn2C(=O)c2cccs2)cc1	-1	2	nt	14	nt
c1ccc(-c2nc(N3CCCCCC3)c3ccccc3n2)nc1	0	82*	185	1	31
CC(C)c1ccc(/C=C/C(=O)n2nnc3ccccc32)cc1	2	69*	222	16	17
O=C1C(C2=NC(c3ccccn3)C3C(=O)N(c4ccc(OC(F)(F)F)cc4)C(=O)C23)=C(O)c2ccccc21 (stereo unspecified)	17	42*	246	1	9
CCC1CCCCN1CCCNC(=O)c1ccc2nc(N3CCCCC3)sc2c1 (stereo unspecified)	0	3	223	-10	nt
CC(C)C[C@H]1CNC(=O)C(=O)N1C[C@H](C)NC(=O)Cc1ccccc1	0	0	598	2	nt
Cc1[nH]c2ccccc2c1CN1CCN(c2ccccn2)CC1	25	50*	458	-9	8
O=S1(=O)Nc2c(ccc3cccnc23)-c2ccccc21	1	346*	348	35	425*
O=[N+]([O-])c1ccccc1CN1CCN(Cc2c[nH]c3ccccc23)CC1	17	49*	157	nt	21
CCCc1cc(=O)[nH]c(SCC(=O)Nc2cc(S(=O)(=O)N3CCCCC3)ccc2C)n1	-1	-1	209	2	nt
CCCOc1ccc(/C=N/NC(=O)CN2CCCCC2)cc1OCC	-3	0	319	-6	nt
O=C1NN(c2ccccc2)C(=O)/C1=C/c1ccc(-c2ccc(C(=O)O)cc2)o1	-3	2	159	2	nt
C/C(=N\NC(=O)c1cc(-c2cccs2)nc2ccccc12)c1ccccn1	6	248*	560	-11	198*
CC1CN(S(=O)(=O)N(C)C)CCN1S(=O)(=O)N(C)C (stereo unspecified)	1	1	nt	-3	nt
[O-][n+]1ccccc1/C=C/c1ccccc1	1	1	181	-5	nt
C=CCNc1c2c(nc3nnnn13)CCCC2	3	0	360	-6	nt
O=C(Nc1scc(-c2ccc(Br)cc2)c1C(=O)O)c1ccccc1F	5	56*	194	-1	5
O=C(CSc1ccccn1)Nc1nonc1[N+](=O)[O-]	-6	85*	323	6	42*
SMILES	UPR XBP1 act	UPR CHOP act	T cell HTS	B2AR ag	CHOP UPR conf
Cn1c(/C=C/c2ccc([N+](=O)[O-])o2)nc2ccccc2c1=O	6	127*	150	-370	75*
O=C(c1cc([N+](=O)[O-])cc([N+](=O)[O-])c1)N(Cc1nnc(-c2ccccc2Cl)o1)C1CC1	1	-1	853	-10	nt
CCOC(=O)N1CCN(Cc2ccc(O)c3ncccc23)CC1	25	62*	142	nt	78*
C=CCn1c(O)c(N=NC(=S)Nc2ccccc2C)c2cc(S(=O)(=O)N3CCOCC3)ccc21	3	45*	204	3	31
COc1ccc(CN(CC(=O)NC2CCCC2)C(=O)c2csnn2)cc1	-5	0	366	-13	nt
COc1cc(/C=C/[N+](=O)[O-])ccc1OC(=O)c1cc2ccccc2oc1=O	-10	120*	324	54*	-4
CCOC(=O)N1CCN(C(=O)CSc2ccc(C(=O)OC)cc2[N+](=O)[O-])CC1	0	1	177	2	nt
Cc1cc(OCC(=O)Nc2cc(S(=O)(=O)N3CCOCC3)ccc2N2CCCC2)ccc1C(C)C	-2	0	215	12	nt
O=C(Nc1ccc(Cl)cc1)/C(=C/c1cccc(O)c1)c1nc2ccccc2s1	13	114*	302	25	62*
O=C1/C(=C/c2cccc([N+](=O)[O-])c2)CCc2ccccc21	2	4	94	24	nt
CC(C)COc1ccc(C(=O)OC2CC(C)(C)OCC2CN(C)C)cc1 (stereo unspecified)	1	-1	818	12	nt
Fc1c(F)c(F)c(SCn2cc(Br)cn2)c(F)c1F	-1	0	522	-1	nt
O=Cc1[nH]c2ccccc2c1N(C(=O)CCl)c1ccc([N+](=O)[O-])cc1	3	55*	246	22	0
Cc1ccc(C(=O)Sc2cccccc2=O)cc1	0	112*	114	16	17
COc1cc(/C=C(/C(=O)c2cccs2)c2nc3ccccc3[nH]2)cc(OC)c1O	8	126*	123	2	161*
O=[N+]([O-])c1ccc(/C=N/Nc2ccnc3cc(Cl)ccc23)o1	1	5	403	-20	nt
COc1ccccc1CCC(=O)N(CCC1=CCCCC1)c1c(N)n(Cc2ccccc2)c(=O)[nH]c1=O	-4	2	264	5	nt
S=C1SCN(CC2CC2)CN1CC1CC1	1	82*	290	-2	86*
O=C1C2CC=CCC2C(=O)N1CC(=O)N(Cc1ccccc1)C1CCS(=O)(=O)C1 (stereo unspecified)	-1	-2	804	-1	nt
Cc1ccc(S(=O)(=O)NCCc2cc3ccc(C)c(C)c3[nH]c2=O)cc1	-4	-1	606	-4	nt
CCOC(=O)c1c(CSC(=N)N)n(-c2ccc(C)cc2)c2cc(Br)c(OC(C)=O)cc12	-6	56*	222	45*	73*
CCCn1c(CC)nc([N+](=O)[O-])c1S(=O)(=O)c1ccccc1	-6	104*	680	37	71*
COCCN=c1scc(-c2ccccc2)n1/N=C/c1c[nH]c2ccccc12	3	3	160	6	nt
O=C(N/N=C/c1ccccn1)c1cc([N+](=O)[O-])cc([N+](=O)[O-])c1	4	45*	254	17	65*
CC1=NN(C(N)=S)C(=O)C1N=Nc1ccc(Cl)cc1 (stereo unspecified)	1	5	290	-6	nt
CC(C)CCOc1ncnc2c1sc1nc3c(cc12)CSC(C)(C)C3	nt	nt	nt	-3	nt
CC(=O)Nc1ccc(S(=O)(=O)N2CCC(C(=O)NCCC(=O)Nc3ccccc3)CC2)cc1	0	1	195	18	nt
[O-][n+]1c(/C=C/c2ccccc2)ccc2ccccc21	2	127*	174	24	-5
